Data from article PMC8942377 (Science Advances, 2022).
Where no end group is shown, it is not given here.

Columns and labels:
[1] = test system: SST1–5; settings: cited from earlier work
[2] = test system: mice; test: Tail flick test; type: in vivo, mouse; settings: intrathecal, 1 mg/kg, positive control
Method in brief: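 Mice lightly sedated with 2% isoflurane, then given one intrathecal lumbar-puncture injection (5 μl) of saline, morphine 1 mg/kg, or test compound 0.025–0.75 mg/kg. Distal two-thirds of tail dipped in 52°C water; latency to withdrawal timed by chronometer. Result taken as mean tail flick latency.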

[3] = following intravenous infusion; cited from earlier work

Compound: urotensin-II (ETPDCFWKYCV; ends and bridges not checked; cysteine pairing not given here; UniProt O95399 114-124, looked up) [UII]
- activity at SST1–5 [1]: low activity

Compound: CN1CC[C@]23c4c5ccc(O)c4O[C@H]2[C@@H](O)C=C[C@H]3[C@H]1C5 [Morphine]
- tail flick antinociception [2]: robust antinociception

Compound: octreotide
- in vivo half-life [3]: 1.5 h
- SS receptor subtype selectivity [1]: preferentially activated SST2 over SST3 and SST5 and displayed little to no activity on SST1 or SST4
